The target of test [1] is Epithelial discoidin domain-containing receptor 1 (Homo sapiens, UniProt Q08345). In words: Inhibition of recombinant human GST-tagged DDR1 catalytic domain (440 to 876 residues) expressed in baculovirus expression system using Fluorescein-poly GAT as substrate incubated for 1 hr in presence of ATP by LanthaScreen Eu kinase assay.
The target of test [2] is Mast/stem cell growth factor receptor Kit (Homo sapiens, UniProt P10721). In words: Inhibition of human recombinant His-tagged c-Kit cytoplasmic domain (544 to 976 residues) expressed in baculovirus expression system using Ser/Thr 6 peptide as substrate after 1 hr in presence of 300 uM ATP by FRET based Z'-LYTE assay.
Mast/stem cell growth factor receptor Kit, sequence (P10721 whole entry, the tested form may be a part): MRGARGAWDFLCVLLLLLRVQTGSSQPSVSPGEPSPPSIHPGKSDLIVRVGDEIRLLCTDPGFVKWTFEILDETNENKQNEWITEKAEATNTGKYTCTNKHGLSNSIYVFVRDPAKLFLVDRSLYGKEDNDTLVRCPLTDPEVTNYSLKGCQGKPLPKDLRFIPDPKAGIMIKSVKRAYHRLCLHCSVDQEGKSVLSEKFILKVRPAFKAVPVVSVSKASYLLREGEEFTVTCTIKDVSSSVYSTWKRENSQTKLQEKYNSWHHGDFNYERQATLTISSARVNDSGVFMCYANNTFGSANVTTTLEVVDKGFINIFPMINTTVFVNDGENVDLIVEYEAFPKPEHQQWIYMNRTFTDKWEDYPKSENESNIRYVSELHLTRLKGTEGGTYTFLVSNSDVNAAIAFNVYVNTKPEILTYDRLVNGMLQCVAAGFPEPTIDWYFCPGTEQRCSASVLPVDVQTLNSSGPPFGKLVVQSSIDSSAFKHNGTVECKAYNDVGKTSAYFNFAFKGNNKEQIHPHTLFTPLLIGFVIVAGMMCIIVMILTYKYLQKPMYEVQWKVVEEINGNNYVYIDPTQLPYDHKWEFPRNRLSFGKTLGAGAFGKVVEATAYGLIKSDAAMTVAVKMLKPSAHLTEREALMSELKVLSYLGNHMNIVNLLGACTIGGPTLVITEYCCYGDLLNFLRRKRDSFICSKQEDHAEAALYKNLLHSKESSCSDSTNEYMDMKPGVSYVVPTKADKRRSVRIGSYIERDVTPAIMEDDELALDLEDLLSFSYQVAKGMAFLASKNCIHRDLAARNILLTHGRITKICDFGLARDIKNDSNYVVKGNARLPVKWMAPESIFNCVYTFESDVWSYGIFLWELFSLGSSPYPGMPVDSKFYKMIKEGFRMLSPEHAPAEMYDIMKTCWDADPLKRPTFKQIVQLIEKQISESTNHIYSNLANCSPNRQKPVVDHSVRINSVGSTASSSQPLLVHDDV
The target of test [3] is Calcium/calmodulin-dependent protein kinase type 1D (Homo sapiens, UniProt Q8IU85). The test is described as follows: Binding affinity to wild-type human partial length CAMK1D (M1 to K299 residues) expressed in bacterial expression system after 1 hr by Kinomescan method. The method in brief: (§1)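 KINOMEscan binding; Kd determined for DDR1 and the off-target kinases DDR2, CAMK1D, CLK4 and TTK.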
Calcium/calmodulin-dependent protein kinase type 1D, sequence (Q8IU85 whole entry, the tested form may be a part): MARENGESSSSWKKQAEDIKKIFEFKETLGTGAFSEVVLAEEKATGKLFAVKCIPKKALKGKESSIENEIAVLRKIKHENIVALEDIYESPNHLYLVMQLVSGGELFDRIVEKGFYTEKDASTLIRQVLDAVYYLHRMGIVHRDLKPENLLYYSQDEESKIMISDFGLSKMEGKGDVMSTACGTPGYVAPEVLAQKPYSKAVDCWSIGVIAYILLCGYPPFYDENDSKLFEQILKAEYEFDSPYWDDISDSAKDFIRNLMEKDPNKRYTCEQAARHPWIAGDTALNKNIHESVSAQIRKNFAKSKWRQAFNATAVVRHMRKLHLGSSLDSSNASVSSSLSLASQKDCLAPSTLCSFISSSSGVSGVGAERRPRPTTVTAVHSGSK

For test [4], the target named is Dual specificity protein kinase CLK4 (Homo sapiens, UniProt Q9HAZ1). In words: Binding affinity to wild-type human partial length CLK4 (R135 to K481 residues) expressed in bacterial expression system after 1 hr by Kinomescan method. The method, boiled down:
as §1

Test [5] has as its system NCI-H1299. The test is described as follows: Antimigratory activity against human H1299 cells assessed as reduction in wound closure at 1.25 uM after 24 hrs by bright field microscopic based wound healing assay relative to control. The settings on record: NCI-H1299, 24 h. In kind it is functional. The method, boiled down: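 Wound healing (scratch) migration assay in H1299 cells at 1.25, 2.5 and 5.0 μM; wound closure compared with blank control groups.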

Test [6] concerns NCI-H1299. The test is described as follows: Antiinvasive activity against human H1299 cells at 5 uM after 24 hrs by crystal violet staining based transwell assay relative to control. In kind it is functional. The following applies: NCI-H1299, 24 h. The method in brief:
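H1299 NSCLC cells; transwell invasion assay over 24 h with compound at 1.25, 2.5 and 5.0 μM; invasion expressed relative to blank control.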

A value given as a limit tells only on which side of the number the result lay.

Dual specificity protein kinase CLK4, sequence (Q9HAZ1 whole entry, the tested form may be a part): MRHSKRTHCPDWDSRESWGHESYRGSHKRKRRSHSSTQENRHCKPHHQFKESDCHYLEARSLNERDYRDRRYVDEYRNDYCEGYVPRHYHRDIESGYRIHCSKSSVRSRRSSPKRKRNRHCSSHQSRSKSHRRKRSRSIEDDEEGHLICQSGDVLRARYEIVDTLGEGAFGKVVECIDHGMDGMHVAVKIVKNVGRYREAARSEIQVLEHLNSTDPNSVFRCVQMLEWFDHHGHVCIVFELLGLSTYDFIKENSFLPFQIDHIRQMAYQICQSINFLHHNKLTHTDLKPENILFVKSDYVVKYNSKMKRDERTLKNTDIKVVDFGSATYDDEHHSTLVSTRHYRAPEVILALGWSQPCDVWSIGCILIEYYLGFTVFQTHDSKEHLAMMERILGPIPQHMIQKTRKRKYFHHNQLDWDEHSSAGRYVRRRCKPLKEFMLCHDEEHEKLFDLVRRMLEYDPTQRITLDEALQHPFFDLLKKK
Epithelial discoidin domain-containing receptor 1, sequence (Q08345 whole entry, the tested form may be a part): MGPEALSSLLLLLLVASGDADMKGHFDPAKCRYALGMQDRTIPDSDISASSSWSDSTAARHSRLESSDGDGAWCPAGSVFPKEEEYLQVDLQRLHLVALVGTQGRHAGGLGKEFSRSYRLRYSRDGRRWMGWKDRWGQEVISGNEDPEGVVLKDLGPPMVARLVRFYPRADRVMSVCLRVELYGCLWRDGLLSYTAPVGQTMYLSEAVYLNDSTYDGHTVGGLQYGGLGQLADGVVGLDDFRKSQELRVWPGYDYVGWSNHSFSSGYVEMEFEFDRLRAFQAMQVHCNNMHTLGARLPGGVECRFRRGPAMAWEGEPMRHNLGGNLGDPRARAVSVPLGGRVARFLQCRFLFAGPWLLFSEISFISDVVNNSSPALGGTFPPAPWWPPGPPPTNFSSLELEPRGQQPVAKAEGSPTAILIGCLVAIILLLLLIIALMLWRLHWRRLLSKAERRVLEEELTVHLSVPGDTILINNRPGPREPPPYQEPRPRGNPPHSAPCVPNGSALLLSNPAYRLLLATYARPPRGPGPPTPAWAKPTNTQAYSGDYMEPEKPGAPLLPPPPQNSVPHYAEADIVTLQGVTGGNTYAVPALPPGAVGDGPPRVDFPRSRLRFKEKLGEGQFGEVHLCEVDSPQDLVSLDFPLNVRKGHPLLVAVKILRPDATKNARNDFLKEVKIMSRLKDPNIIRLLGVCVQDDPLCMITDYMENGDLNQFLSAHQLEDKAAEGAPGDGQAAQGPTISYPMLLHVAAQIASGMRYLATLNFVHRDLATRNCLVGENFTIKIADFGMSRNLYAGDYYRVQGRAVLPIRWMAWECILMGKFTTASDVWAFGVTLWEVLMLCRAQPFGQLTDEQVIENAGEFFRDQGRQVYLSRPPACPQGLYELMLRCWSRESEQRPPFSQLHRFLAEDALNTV

Usually IC50 stands for the concentration at which inhibition is half-maximal. What is called Kd is the constant that tells how readily two partners part at equilibrium. What is called inhibition is how much of the control response was suppressed. As to `CCc1ccc(C(=O)Nc2cc(F)cc(C(F)(F)F)c2)cc1-c1cc(C)cc(-c2cnc3cnccn23)c1`, the concentration for half-maximal inhibition (IC50) in test [1] was 23.8 nM; in test [2], over 10000 nM. The equilibrium dissociation constant (Kd) in test [3] and in test [4] was over 1000 nM throughout. The inhibition at 1.25 µM in the test with NCI-H1299 [5] was 40%. Testing at 5 µM in the test with NCI-H1299 [6] gave an inhibition of 71%.

Values taken from ChEMBL document CHEMBL4342493, “Design and Optimization of 3'-(Imidazo[1,2-a]pyrazin-3-yl)-[1,1'-biphenyl]-3-carboxamides as Selective DDR1 Inhibitors” (ACS Med Chem Lett, 2020).
